Measurements from PubChem BioAssay.
Activity calls are given as the source filed them.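 How the source made its calls, unless noted: active means mean duplicate potentiation above the buffer control mean plus 5 SD of buffer wells; inactive means the rest.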

Tests used:
[1] = thallium flux activation in parental CHO cells, counter-screen for KCNQ1 potentiator project (AID 493006;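 active means duplicate-averaged activation above buffer control mean plus 5 SD of those controls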); details: parental CHO-K1 cells, FluxOR thallium flux, at 10 µM; hits give high values
Procedure, shortened: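 Benchmarks – buffer and R-L3 controls · Assay system – untransfected host CHO-K1 cells with FluxOR thallium dye · Measure – fluorescence change ratio scaled 0% buffer, 100% R-L3 · Technique – kinetic thallium-flux fluorescence · Timing – overnight 37 °C plating, 90 min RT dye, 20 min compound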

[2] = biological target: Potassium voltage-gated channel subfamily KQT member 1 (Homo sapiens) (UniProt P51787); test: KCNQ1 potassium channel potentiators, confirmation, FluxOR thallium flux, CHO cells, duplicates (AID 493007;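 active means potentiation averaged over duplicate wells exceeding buffer-only control mean by more than 3 SD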;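 on outcome: cells depolarized by a potassium plus thallium sulfate stimulus after compound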); details: KCNQ1 cell line, FluxOR thallium flux fluorescence, at 10 µM; hits give high values, % of reference activator effect, buffer zero
Sequence of Potassium voltage-gated channel subfamily KQT member 1 (Homo sapiens) (P51787 whole entry, looked up): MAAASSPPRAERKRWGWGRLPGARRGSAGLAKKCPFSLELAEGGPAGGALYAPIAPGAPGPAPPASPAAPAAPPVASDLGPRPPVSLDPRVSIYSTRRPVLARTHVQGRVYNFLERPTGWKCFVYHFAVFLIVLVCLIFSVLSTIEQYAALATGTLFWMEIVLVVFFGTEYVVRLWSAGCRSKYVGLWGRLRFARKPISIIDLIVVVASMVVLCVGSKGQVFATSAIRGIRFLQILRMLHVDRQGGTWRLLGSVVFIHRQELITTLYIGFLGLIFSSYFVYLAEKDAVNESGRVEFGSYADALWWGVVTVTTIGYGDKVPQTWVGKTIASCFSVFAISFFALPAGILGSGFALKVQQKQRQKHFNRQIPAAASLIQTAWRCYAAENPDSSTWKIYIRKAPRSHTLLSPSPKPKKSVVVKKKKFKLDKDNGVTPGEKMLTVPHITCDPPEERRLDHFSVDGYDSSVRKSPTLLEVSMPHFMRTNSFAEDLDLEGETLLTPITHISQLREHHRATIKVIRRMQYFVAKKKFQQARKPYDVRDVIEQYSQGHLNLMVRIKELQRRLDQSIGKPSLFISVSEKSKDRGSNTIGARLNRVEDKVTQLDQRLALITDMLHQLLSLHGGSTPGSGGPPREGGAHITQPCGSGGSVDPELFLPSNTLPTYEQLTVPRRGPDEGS
Procedure, shortened: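 Material: CHO cells stably expressing the KCNQ1 potassium channel / Times: dye 90 min then compound 20 min, both at room temperature / Detection: kinetic thallium influx fluorescence with FluxOR dye, 10 s baseline, 110 s post-stimulus / Benchmarks: buffer-only wells as 0% and R-L3 activator as 100% / Replicates: each compound tested in duplicate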

[3] = biological target: Potassium voltage-gated channel subfamily KQT member 2 (Rattus norvegicus) (UniProt O88943); test: rat KCNQ2 channel potentiation, selectivity assay for KCNQ1 potentiator project, KCNQ2-CHO-K1 cells (AID 493009); details: FluxOR thallium flux fluorescence, at 10 µM; hits give high values, scaled: buffer 0, activator control 100;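 further: assay conditions were tuned for KCNQ1 rather than KCNQ2 modulators; signal is max minus min fluorescence divided by baseline after thallium stimulus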
Sequence of Potassium voltage-gated channel subfamily KQT member 2 (Rattus norvegicus) (O88943 whole entry, looked up): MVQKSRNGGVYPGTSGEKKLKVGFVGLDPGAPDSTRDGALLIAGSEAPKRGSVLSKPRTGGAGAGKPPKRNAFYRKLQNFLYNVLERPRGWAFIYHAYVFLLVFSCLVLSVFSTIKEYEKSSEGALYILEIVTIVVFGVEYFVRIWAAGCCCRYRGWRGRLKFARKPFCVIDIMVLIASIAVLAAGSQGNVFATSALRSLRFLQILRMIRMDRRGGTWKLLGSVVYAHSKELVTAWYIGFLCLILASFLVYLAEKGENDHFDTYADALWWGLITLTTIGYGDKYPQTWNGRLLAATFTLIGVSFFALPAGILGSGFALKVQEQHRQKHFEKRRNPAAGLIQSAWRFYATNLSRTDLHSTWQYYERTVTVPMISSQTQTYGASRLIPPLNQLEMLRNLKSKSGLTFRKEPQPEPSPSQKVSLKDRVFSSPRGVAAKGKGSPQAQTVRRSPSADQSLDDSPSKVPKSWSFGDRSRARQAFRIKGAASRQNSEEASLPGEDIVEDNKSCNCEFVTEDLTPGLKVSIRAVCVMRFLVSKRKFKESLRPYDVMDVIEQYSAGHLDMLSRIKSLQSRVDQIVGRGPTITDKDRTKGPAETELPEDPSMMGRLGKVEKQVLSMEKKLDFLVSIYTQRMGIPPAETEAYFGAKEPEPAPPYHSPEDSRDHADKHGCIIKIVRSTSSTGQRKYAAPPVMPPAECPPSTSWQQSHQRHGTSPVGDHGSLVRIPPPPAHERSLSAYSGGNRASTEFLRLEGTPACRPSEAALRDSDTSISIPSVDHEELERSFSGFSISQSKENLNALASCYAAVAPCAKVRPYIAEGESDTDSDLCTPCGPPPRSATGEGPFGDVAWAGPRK

[4] = biological target: Potassium voltage-gated channel subfamily KQT member 1 (Homo sapiens) (UniProt P51787); test: KCNQ1 channel current potentiators, confirmation, orthogonal assay for KCNQ1 potentiator project, IonWorks patch clamp, KCNQ1-CHO cells (AID 493184;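 active means current rise at least 3 SD above the untreated control mean in each of two repeat wells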); details: automated patch clamp current, at 10 µM; hits give high values
Procedure, shortened: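 Probe or stimulus: depolarizing pulse to +40 mV from -90 mV; Material: CHO cells carrying KCNQ1; Compound: one dose, 10 µM final; Signal: automated voltage clamp, amphotericin B perforated patch; Read-out basis: percent current increase versus pre-compound level; Buffer or medium: pH 7.4 external bath; Replication: duplicates.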

[5] = biological target: Potassium voltage-gated channel subfamily E member 1 (Homo sapiens) + Potassium voltage-gated channel subfamily KQT member 1 (Homo sapiens) (UniProt P15382+P51787); test: KCNQ1/KCNE1 complex potentiators, confirmation, selectivity assay for KCNQ1 potentiator project, thallium flux, CHO-K1 KCNQ1/E1 cells (AID 493186;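 active means mean duplicate activation above the buffer control mean plus 5 SD of those controls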); details: FluxOR thallium flux, at 10 µM; hits give high values
Sequence of Potassium voltage-gated channel subfamily E member 1 (Homo sapiens) + Potassium voltage-gated channel subfamily KQT member 1 (Homo sapiens) (P51787 whole entry, looked up): as the sequence (P51787 whole entry, looked up) above
Procedure, shortened: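 system = KCNQ1/E1-expressing stable CHO-K1 cell line | doses = single compound concentration per well | times = dye 90 min, compound 20 min, room temperature | measured by = FluxOR Tl+ flux fluorescence, kinetic read | evaluation = fluorescence rise relative to baseline, as percent of R-L3 response above buffer | controls = buffer and R-L3 | replicates = duplicate wells per compound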

SMILES | outcome [1] | outcome [2] | outcome [3] | outcome [4] | outcome [5] | potentiation [2] | potentiation [3]
Cc1ccc(C)c(-n2c3nc(=O)n(C)c(=O)c-3cc3ccccc32)c1 | inactive | inactive | inactive | inactive | inactive | – | –
COC(=O)C1=C(C)Nc2nc(-c3ccccc3)nn2C1c1ccc(C)o1 (stereo not given) | inactive | – | inactive | inactive | inactive | 30% (active) | –
Cc1ccc(-n2c(C)cc(/C=N/NC(=O)c3ccncc3)c2C)c(C)c1 | inactive | inactive | inactive | inactive | inactive | – | –
O=c1cc(-c2ccccc2)nc2cc(-c3ccco3)[nH]n12 | inactive | inactive | inactive | inactive | inactive | – | –
COc1cc(-c2noc(C)c2-c2ccc(N(C)C)nc2)cc(OC)c1OC | inactive | inactive | inactive | inactive | inactive | – | –
CCN(C(=O)c1cc2c(=O)[nH]c3ccc(C)cc3c2s1)c1ccccc1F | inactive | – | inactive | inactive | inactive | 25% (active) | –
Cc1ccc(C(=O)NC(=S)NNC(=O)COc2ccc([N+](=O)[O-])cc2)cc1 | inactive | – | inactive | inactive | inactive | 19.5% (active) | –
COC1(c2ccccc2)NC(=S)NN=C1c1ccccc1 (stereo not given) | inactive | inactive | inactive | inactive | inactive | – | –
S=c1[nH]c(-c2cccs2)cn1-c1ccccc1 | inactive | – | – | inactive | inactive | 26% (active) | 151% (active)
CCOC(=O)C(C(=O)OCC)C(C(=O)OCC)N1CCOCC1 (stereo not given) | inactive | inactive | – | inactive | inactive | – | 171% (active)
CCOC(=O)C1=C(CC)Nc2ccccc2N=C1NC(=O)CCNC(C)=O | inactive | inactive | inactive | inactive | inactive | – | –
O=C(NC(=S)Nc1cccc(Cl)c1N1CCCCC1)c1cccs1 | inactive | – | inactive | inactive | inactive | 54% (active) | –
O=C(NC(=S)Nc1nc(-c2ccccc2)cs1)c1cccs1 | inactive | – | inactive | inactive | inactive | 38% (active) | –
Cc1ccccc1CS(=O)(=O)c1nnc([C@H](Cc2ccccc2)NC(=O)OC(C)(C)C)o1 | inactive | – | inactive | inactive | inactive | 22.5% (active) | –
S=C(N/N=C/c1cccc2ccccc12)Nc1cccc(Cl)c1 | inactive | – | inactive | inactive | inactive | 59.5% (active) | –
S=c1[nH]nc(C2CCCCC2)n1/N=C/c1cccc(Cl)c1Cl | inactive | – | inactive | inactive | inactive | 41% (active) | –
CCOc1cccc2sc(NC(=O)c3ccc(Br)s3)nc12 | inactive | inactive | inactive | inactive | inactive | – | –
CCOC(=O)CNC(=O)N1CCc2ccc(NC(=O)c3ccccc3Cl)cc2C1 | inactive | inactive | inactive | inactive | inactive | – | –
CCCOc1ccc(C(=O)NNC(=S)NC(=O)CC)cc1 | inactive | inactive | inactive | inactive | inactive | – | –
COCc1cc(C)nc(NCCO)c1C#N | inactive | inactive | inactive | inactive | inactive | – | –

SMILES | outcome [1] | outcome [2] | outcome [3] | outcome [4] | outcome [5] | potentiation [2] | potentiation [3]
CCN1CCN(c2ccc(S(=O)(=O)N3CCCC3)cn2)CC1 | inactive | inactive | inactive | inactive | inactive | – | –
O=C(NC(=S)Nc1ccc(CN2CCOCC2)cc1)c1ccc(-c2cccc(Cl)c2)o1 | inactive | – | – | inactive | inactive | 64% (active) | 144% (active)
COc1ccc(-c2csc(NC(=S)NC(=O)c3ccco3)n2)cc1Br | inactive | – | inactive | inactive | inactive | 25% (active) | –
COc1ccc2c(c1)[nH]c1c(=O)n(/N=C/c3ccc(OC)c(CN4CCCC4)c3)cnc12 | inactive | inactive | inactive | inactive | inactive | – | –
O=C(NC1=NCCS1)c1ccc(N2CCCC2=O)cc1 | inactive | – | inactive | inactive | inactive | 28.5% (active) | –
COc1ccc(C(=O)N=C2CCC(C#N)=C3c4cc(OC)c(OC)cc4CCN23)cc1 | inactive | – | inactive | inactive | inactive | 34.5% (active) | –
COc1ccc(-c2csc(N(CCCN(C)C)C(=O)c3ccccc3C)n2)cc1 | inactive | inactive | inactive | inactive | inactive | – | –
CCOC(=O)c1ccc(-n2c(CN3CCOCC3)nc3ccc([N+](=O)[O-])cc3c2=O)cc1 | inactive | inactive | inactive | inactive | inactive | – | –
CCOC(=O)COc1cc(-n2c(=S)[nH]c3cc(OC)c(OC)cc3c2=O)c(Cl)cc1Cl | inactive | – | inactive | inactive | inactive | 31.5% (active) | –
CCCCCCOc1ccc(N2C(=O)CC(N3CCN(C(=O)c4ccco4)CC3)C2=O)cc1 (stereo not given) | inactive | – | inactive | inactive | inactive | 17.5% (active) | –
Cc1ccccc1C(OCCN(C)C)C1CCCCC1 (stereo not given) | inactive | inactive | inactive | inactive | inactive | – | –
O=C(NC(=S)N1CCCCCC1)c1ccccc1Cl | inactive | – | – | inactive | inactive | 25% (active) | 146% (active)
Cc1ccc(C2C(C#N)=C(N)OC3=C2C(=O)CC(C)(C)C3)s1 (stereo not given) | inactive | inactive | inactive | inactive | inactive | – | –
COc1cccc(C(=O)CC(=O)C(=O)Nc2ccc(C)cc2Cl)c1 | inactive | inactive | inactive | inactive | inactive | – | –
CCc1ccc(-c2ccc3nnc(SC)n3n2)cc1 | inactive | inactive | inactive | inactive | inactive | – | –
CN1CCN(C(c2ccc(Cl)cc2)c2cc(Cl)c3cccnc3c2O)CC1 (stereo not given) | inactive | inactive | inactive | inactive | inactive | – | –
Cc1ccc(-n2c(C)cc(/C=N/NC(=O)c3ccncc3)c2C)cc1C | inactive | – | inactive | inactive | inactive | 30% (active) | –
COCCOC(=O)/C(=C/c1ccc(OC(=O)c2ccccc2)cc1)C(C)=O | inactive | inactive | inactive | inactive | inactive | – | –
O=C(Nc1nc2c(Br)cc(Br)cc2c(=O)s1)c1ccco1 | inactive | inactive | inactive | inactive | inactive | – | –
Clc1ccc(Nc2ccc(Cl)nn2)cc1 | inactive | inactive | – | inactive | inactive | – | 147% (active)

SMILES | outcome [1] | outcome [2] | outcome [3] | outcome [4] | outcome [5] | potentiation [2] | potentiation [3]
COc1ccccc1C(=O)NNC(=O)c1nn(Cc2ccccc2)c(=O)c2ccccc12 | inactive | inactive | inactive | inactive | inactive | – | –
COc1cccc(NC(=S)NC(=O)c2c(Cl)c(C)nn2C)c1 | inactive | inactive | inactive | inactive | inactive | – | –
O=C(CC(c1ccccc1)c1ccccc1)Nc1ncn[nH]1 | inactive | inactive | inactive | inactive | inactive | – | –
Cc1cccc(C)c1OCc1cc(C(=O)N(C)Cc2cc(C3CC3)n[nH]2)no1 | inactive | inactive | inactive | inactive | inactive | – | –
Cc1nc(NC(=S)NC(=O)c2ccccc2)sc1C | inactive | inactive | inactive | inactive | inactive | – | –
Cc1cc(C)nc(N/N=C/c2cccc3ccccc23)n1 | inactive | inactive | inactive | inactive | inactive | – | –
c1ccc(CNc2nc3ccccc3[nH]2)cc1 | inactive | inactive | inactive | inactive | inactive | – | –
COc1ccc(C2c3ccc4ccccc4c3Oc3ncn(CCN4CCOCC4)c(=N)c32)cc1OC (stereo not given) | inactive | inactive | inactive | inactive | inactive | – | –
O=C(NNC(=S)NC(=O)c1ccc(Br)cc1)c1cccc([N+](=O)[O-])c1 | inactive | inactive | inactive | inactive | inactive | – | –
O=C(NC(=S)NCCC1=CCCCC1)c1ccccc1Br | inactive | – | – | inactive | inactive | 47% (active) | 186% (active)
COc1ccc(NC(=S)NCCC(c2ccccc2)c2ccccc2)c(OC)c1 | inactive | – | inactive | inactive | inactive | 72.5% (active) | –
O=C(NC1(O)C(=O)c2ccccc2C1=O)c1ccc(C(F)(F)F)cc1 | inactive | inactive | – | inactive | inactive | – | 148% (active)
CCOc1ccc(OCCCN(C)C)cc1 | inactive | inactive | inactive | inactive | inactive | – | –
Cc1ccc(O)c(NC(=S)NC(=O)Cc2ccc(Cl)cc2)c1 | inactive | – | – | inactive | inactive | 38% (active) | 154% (active)
CCN(CC)CCNc1ncnc2c1sc1nc(N3CCCC3)c3c(c12)CC(C)(C)OC3 | inactive | inactive | inactive | inactive | inactive | – | –
CCNc1nc(NCC)nc(C(=O)OCCO)n1 | inactive | inactive | inactive | inactive | inactive | – | –
CCc1ccc(NC(=O)/C(C#N)=C/c2ccncc2)cc1 | inactive | inactive | inactive | inactive | inactive | – | –
Cc1ccc(C(=O)OCC(=O)NCCC2=CCCCC2)s1 | inactive | inactive | inactive | inactive | inactive | – | –
Oc1c(Cl)cc(Cl)cc1/C=N/NC(=S)NC1CC2C=CC1C2 (stereo not given) | inactive | inactive | inactive | inactive | inactive | – | –
OCCN(CCO)c1ccc(C(c2ccccc2Cl)c2ccc(N(CCO)CCO)cc2Cl)c(Cl)c1 | inactive | – | inactive | inactive | inactive | 34.5% (active) | –
